ChEMBL document CHEMBL3244357, “Biologically oriented organic sulfur chemistry. 15. Organic disulfides and related substances. 41. Inhibition of the fungal pathogen Histoplasma capsulatum by some organic disulfides” (J Med Chem, 1977)
≈ marks a conversion by molar mass, not a printed value. Calls of active or inactive are those of the source. The rule behind the calls is not given here.

Key:
[1] = tested on: Histoplasma capsulatum; assay: Antifungal activity against Histoplasma capsulatum 26 by agar dilution assay; type: functional
Outline: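 In vitro MIC against H. capsulatum strain 26 by standard agar dilution. Amphotericin B was run as the standard in each test.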

[2] = tested on: Mus musculus; assay: Toxicity in ip dosed mouse; type: organism-based; settings: in vivo
[3] = tested on: Histoplasma capsulatum; assay: Antifungal activity against Histoplasma capsulatum infected in x-irradiated mouse assessed as prolongation of lifetime at 25 mg/kg, sc bid administered on day 0, 1 and 2 post infection; type: functional; settings: route subcutaneous
Outline: (§1)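 Mice infected with H. capsulatum were dosed sc at 0 and 4 h postinfection on days 0, 1 and 2, six doses in total. Read-out was % extension of lifetime beyond untreated controls. Amphotericin B, dosed the same way, served as positive control.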

[4] = tested on: Histoplasma capsulatum; assay: Antifungal activity against Histoplasma capsulatum infected in x-irradiated mouse assessed as prolongation of lifetime at 13 mg/kg, sc bid administered on day 0, 1 and 2 post infection; type: functional; settings: route subcutaneous; outline: as §1
[5] = tested on: Histoplasma capsulatum; assay: Antifungal activity against Histoplasma capsulatum infected in x-irradiated mouse assessed as prolongation of lifetime at 50 mg/kg, sc bid administered on day 0, 1 and 2 post infection; type: functional; settings: route subcutaneous; outline: as §1
[6] = tested on: Histoplasma capsulatum; assay: Antifungal activity against Histoplasma capsulatum infected in x-irradiated mouse assessed as prolongation of lifetime at 6 mg/kg, sc bid administered on day 0, 1 and 2 post infection; type: functional; settings: route subcutaneous; outline: as §1
[7] = tested on: Mus musculus; assay: Toxicity in mouse at 50 mg/kg, sc bid; type: organism-based; parameters: dose 50 mg/kg, route subcutaneous; settings: in vivo
[8] = tested on: Histoplasma capsulatum; assay: Antifungal activity against Histoplasma capsulatum infected in x-irradiated mouse assessed as prolongation of lifetime at 40 mg/kg, sc bid administered on day 0, 1 and 2 post infection; type: functional; settings: route subcutaneous; outline: as §1
[9] = tested on: Histoplasma capsulatum; assay: Antifungal activity against Histoplasma capsulatum infected in x-irradiated mouse assessed as prolongation of lifetime at 10 mg/kg, sc bid administered on day 0, 1 and 2 post infection; type: functional; settings: route subcutaneous; outline: as §1
[10] = tested on: Histoplasma capsulatum; assay: Antifungal activity against Histoplasma capsulatum infected in x-irradiated mouse assessed as prolongation of lifetime at 20 mg/kg, sc bid administered on day 0, 1 and 2 post infection; type: functional; settings: route subcutaneous; outline: as §1
[11] = tested on: Candida albicans; assay: Antifungal activity against Candida albicans infected in mouse; type: functional, organism-based
[12] = tested on: Candida albicans; assay: Antifungal activity against Candida albicans by disk-plate assay; type: functional, organism-based

| Structure (SMILES) | MIC [1] | Activity [2] | Activity [3] | Activity [4] | Activity [5] | also measured |
| --- | --- | --- | --- | --- | --- | --- |
| CN(C)C(=S)SSc1ccccc1C(=O)O | < 1 µg/mL | 0.1 g/kg | – | – | – | – |
| O=C(O)c1ccccc1SSC(=S)N1CCOCC1 | > 10 µg/mL | 0.1 g/kg | -5% | -2% | -7% | – |
| COc1ccc(CSSCCCCS(=O)[O-])cc1.[Na+] | 20 µg/mL | – | -19% | -2% | 9% | – |
| CCSSC(=S)N1CCOCC1 | 10 µg/mL (≈ 44.8 µM) | – | 5% | 5% | – | Activity [6]: 5%; Activity [7]: Toxic |
| S=C(SSC(=S)N1CCOCC1)N1CCOCC1 | 40 µg/mL (≈ 123 µM) | – | 5% | 5% | – | Activity [6]: 5%; Activity [7]: Toxic |
| S=C(SSc1ccccc1)N1CCOCC1 | 40 µg/mL (≈ 147 µM) | – | 9% | 11% | – | Activity [6]: 5%; Activity [7]: Toxic |
| CCCCCCCCCCN1CCSSC1=S | > 10 µg/mL | 0.1 g/kg | – | – | – | – |
| C[C@@H]1[C@H](O)[C@@H](C)/C=C/C=C/C=C/C=C/C=C/C=C/C=C/[C@H](O[C@@H]2O[C@H](C)[C@@H](O)[C@H](N)[C@@H]2O)C[C@@H]2O[C@](O)(C[C@@H](O)C[C@@H](O)[C@H](O)CC[C@@H](O)C[C@@H](O)CC(=O)O[C@H]1C)C[C@H](O)[C@H]2C(=O)O [AMPHOTERICIN B] | 0.0625 µg/mL (≈ 0.0676 µM) | – | 58% | – | 70% | – |
| CC(C)(C)SSC(=S)N1CCOCC1 | > 40 µg/mL | – | – | – | – | Activity [8]: 11%; Activity [9]: -4%; Activity [10]: 5% |
| CN(C)C(=S)SSc1ccc(Cl)cc1 | 5 µg/mL (≈ 19 µM) | 1 g/kg | 13% | -14% | 11% | Activity [11]: inactive; Activity [12]: Active |
| Cc1ccc(SSCCN)cc1.Cl | > 20 µg/mL | – | 0% | 4% | 9% | – |
| Cc1ccc(SSCCCCS(=O)[O-])cc1.[Na+] | 20 µg/mL | – | -6% | 15% | -21% | – |
| Cc1ccc(SSC(=S)N2CCOCC2)cc1 | 40 µg/mL (≈ 140 µM) | – | 0% | 5% | 9% | – |
| COc1ccc(C(=S)SSc2ccc(C)cc2)cc1 | 20 µg/mL (≈ 65.3 µM) | – | 7% | 2% | -2% | – |
| Cc1ccc(SSCC(=O)O)cc1 | 20 µg/mL (≈ 93.3 µM) | – | -6% | 17% | 0% | – |
| S=C1SSCCN1CCCCC1CCCCC1 | 10 µg/mL (≈ 34.5 µM) | 0.1 g/kg | – | – | – | – |
